Screening results deposited in PubChem by several laboratories.
Many of the other results were omitted from the sample, so hits are more common in it than they were.
T cruzi repl = inhibitors of intracellular T. cruzi growth, primary screen, luminescence, NIH3T3 host cells. AID 1885, 2009. T. cruzi beta-gal in NIH3T3, 90 h. inhibition, % (no concentration beside the values). 300,000 compounds, 1.4% hits;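 active = mean inhibition across valid replicates above about 55%, limit read from the data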;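 note: signal also drops with host cell toxicity which is not excluded here; 0% = plate median of DMSO wells and 100% = zero luminescence signal; higher percent means less beta-gal luminescence so fewer parasites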
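assay system = mouse NIH/3T3 fibroblasts infected with β-gal-expressing T. cruzi Tulahuen C4 | input = 5,000 NIH/3T3 host cells per well | buffer or medium = DMEM plus 2% FBS | timing = 3 h host attachment, then at least 90 h co-culture | measured by = GalScreen luminescence, 60 min | evaluation = luminescence reflecting intracellular parasite burden, expressed as percent inhibition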
Redox H2O2 prof = compounds producing H2O2 with reducing agent – biochemical, NIH compound library profiling, artefact control for MLSCN library redox annotation, primary screen | DTT-dependent redox cycling H2O2, phenol red/HRP absorbance; 100% = 100 µM peroxide control, 0% = buffer | activation, % at 10 µM | 200,000 compounds, 0.03% hits;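 active = activation of at least 50% relative to the plate's high and low controls in the primary single-dose screen; inactive = activation below 50%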;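 note: compound incubated with DTT at 0.8 mM final as the reducing agent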
Lmaj promast = Leishmania major promastigote growth inhibition, primary screen; Leishmania major promastigotes, resazurin fluorescence viability; inhibition, % at 10 µM; 200,000 compounds, 9% hits; AID 1063, 2008; in the data active = inhibition above about 50%;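 note: promastigotes grown with compound for 44 hours at 28 °C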
Hep lipid drop = inhibitors of hepatocyte lipid droplet formation, primary screen, imaging, high-throughput imaging, BODIPY stain | AML12 mouse hepatocytes, oleate lipid droplets | inhibition, % at 6.5 µM | 240,000 compounds, 0.4% hits;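 active = lipid droplet intensity inhibited by at least 50%, with more than 500 cells counted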
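Material – AML12 mouse liver cells · Also added – oleate loading, 100 µM · Compound dosing – 6.5 µM single-point dosing · Times – overnight treatment with compound plus oleate · Measured by – fluorescence imaging, 20x objective, two fields per well · Read-out – percent inhibition of filter-corrected integrated lipid droplet intensity per well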
MPTP inh = mitochondrial permeability transition pore inhibitors, primary screen, biochemical, isolated mouse mitochondria, absorbance. 360,000 compounds, 1.4% hits. Ca2+ swelling absorbance, 30 min. AID 602449, 2012. inhibition, % at 10 µM;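 active = inhibition of 50% or more, scaled per plate between neutral and stimulator controls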;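 note: 0% = DMSO wells given calcium and 100% = 1 mM EGTA wells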
L major 1uM = Leishmania major promastigote growth inhibition, confirmation, 1 µM repeat of primary hits. 1,100 compounds, 13% hits. inhibition, % at 1 µM. shares compounds with Lmaj promast. L. major promastigote growth, resazurin fluorescence, 48 h;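 active = inhibition above about 50% in both repeat tests, limit read from the data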
Lipid drop inh = hepatocyte lipid droplet accumulation inhibitors, confirmation, imaging, AML12 mouse hepatocytes, single concentration, high-content. shares compounds with Hep lipid drop. BODIPY lipid droplet imaging; droplets induced with 100 µM oleic acid. inhibition, % at 5.2 µM. 870 compounds, 65% hits;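 active = inhibition of lipid droplet metric at least 50%, with more than 300 cells in each of four replicates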;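 note: plate controls were DMSO with oleic acid for no effect and 5 µM Triacsin-C for full effect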
AML12 cytotox = AML12 hepatocyte cytotoxicity, counter-screen for hepatic lipid droplet formation project, imaging, DAPI nuclear morphology imaging | AML12 mouse hepatocytes; stronger effect = higher value; cells fed 100 µM oleate overnight | z-score at 5 µM | 870 compounds, 3% hits | AID 463200, 2010 | shares compounds with Hep lipid drop; in the data active = z-score above about 6.3;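 note: compound exposure lasted overnight at 37 °C before fixation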
AML12 tox conf = AML12 hepatocyte cytotoxicity, confirmation, cytotoxicity control for hepatic lipid droplet formation project, cell-based, single concentration; 530 tested, under 10 active; AML12 mouse hepatocyte viability, ATP luminescence; cells loaded with 100 µM oleic acid; shares compounds with Hep lipid drop; AID 463219, 2010; cytotoxicity, % at 50 µM;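 active = cytotoxicity above 50% in each of four replicates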;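 note: compound exposure lasted overnight at 37 °C before the ATP read; 0% = DMSO-treated cells and 100% = wells with no cells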
MPTP counter = fluorescence retest of MPTP screen hits in isolated mitochondria, single concentration; shares compounds with MPTP inh; membrane potential, Rhodamine 123 fluorescence; inhibition, % at 10 µM; 5,000 compounds, 78% hits; in the data active = inhibition above about 22%;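 note: 0% = DMSO vehicle and 100% = positive control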
* = called active by the depositor.

How did Cc1c[nH]c(=O)c([N+](=O)[O-])c1 do in these assays?
T cruzi repl: -14.2; Hep lipid drop: -1.0; MPTP inh: -1.8

What do the screens show for `COC(=O)c1cc(C)sc1NC(=O)C1CC(=O)NN1Cc1ccccc1` (stereo unspecified)?
T cruzi repl: -4.5; Redox H2O2 prof: 0.0; Lmaj promast: 95.4*; Hep lipid drop: 86.3*; MPTP inh: 4.5; L major 1uM: 1.6; Lipid drop inh: 109.5*; AML12 cytotox: 0.396; AML12 tox conf: 4.0

What do the screens show for `Cc1cc(CNC(=O)COC(=O)Cn2[nH]c(=O)c3ccccc3c2=O)cc(C)c1O`?
T cruzi repl: -7.7; MPTP inh: -0.8

How did O=C(Nc1ccc(Cl)cc1)Nc1ccc2c(c1)N1CCN=C1S2 do in these assays?
T cruzi repl: 41.6; Redox H2O2 prof: 2.1; Lmaj promast: 100.3*; MPTP inh: 92.8*; L major 1uM: 0.7; MPTP counter: 76.9*

What do the screens show for `CC(C)(C)C(=O)/C=c1\[nH]c(=O)/c(=C\c2ccc(F)cc2)s1`?
T cruzi repl: -3.0; Redox H2O2 prof: -0.1; Lmaj promast: 73.2*; Hep lipid drop: 67.0*; MPTP inh: 2.4; L major 1uM: -3.6; Lipid drop inh: 98.4*; AML12 cytotox: 0.889; AML12 tox conf: 5.6

What do the screens show for `COCCN1CCN(Cc2nc(Cc3ccc(OC)c(OC)c3)no2)CC1`?
T cruzi repl: -3.8; Redox H2O2 prof: -0.3; Lmaj promast: 3.7; Hep lipid drop: 16.3; MPTP inh: -1.9

What do the screens show for `COC(=O)CS(=O)(=O)c1nnc([C@H](Cc2ccccc2)NC(=O)OC(C)(C)C)o1`?
T cruzi repl: 4.4; Redox H2O2 prof: 3.0; Lmaj promast: 100.5*; Hep lipid drop: 3.0; MPTP inh: 97.7*; L major 1uM: 0.1; MPTP counter: 0.7

What do the screens show for `Cc1cccc(C)c1NC(=O)COc1ccc2c(C)c(Cc3ccccc3)c(=O)oc2c1`?
T cruzi repl: -23.8; Redox H2O2 prof: 0.5; Lmaj promast: -4.9; Hep lipid drop: 6.0; MPTP inh: 39.1

Results for COCCCn1c2nc3ccccc3nc2c2c(=O)n(-c3ccccc3OC)cnc21 ?
T cruzi repl: 15.8; Redox H2O2 prof: 4.4; Lmaj promast: 18.7; Hep lipid drop: 2.1; MPTP inh: -0.7

How did O=C(c1cnc2n(c1=O)CCS2)N1CCN(c2ccccc2Cl)CC1 do in these assays?
Redox H2O2 prof: -0.5; Lmaj promast: -5.5; Hep lipid drop: 0.2

Results for CC(C)Cc1nnc(NC(=O)CCC(=O)N2CCN(c3ccccc3)CC2)s1 ?
T cruzi repl: -15.5; Hep lipid drop: 11.4; MPTP inh: 0.7

Results for COc1ccc(-c2noc(CCC(=O)Nc3ccc4c(c3)OCCO4)n2)cc1 ?
T cruzi repl: 7.7; Redox H2O2 prof: 0.0; Lmaj promast: -1.1; Hep lipid drop: 0.7; MPTP inh: 27.8

How did CCCCCCc1cc2cc(C(=O)Nc3ccccc3)c(=O)oc2cc1O do in these assays?
T cruzi repl: 4.7; Redox H2O2 prof: -0.5; Lmaj promast: 86.2*; Hep lipid drop: -3.7; MPTP inh: 72.6*; L major 1uM: 4.4; MPTP counter: 12.7

How did O=C(/C=C/c1ccc2c(c1)OCO2)c1ccc[nH]1 do in these assays?
T cruzi repl: -5.0; Redox H2O2 prof: -0.3; Lmaj promast: 8.7; Hep lipid drop: -4.0; MPTP inh: -8.2

What do the screens show for `On1onc2c3cc(-c4ccccc4)nc3ccc21`?
Redox H2O2 prof: 2.1; Lmaj promast: 100.4*; Hep lipid drop: -8.2; MPTP inh: 100.8*; L major 1uM: -22.3; MPTP counter: 64.6*

Results for c1cc2c(cc1C1CCCCC1)c1c3n2CCCNC3CCC1 (stereo unspecified) ?
T cruzi repl: 21.9; Redox H2O2 prof: -0.3; Lmaj promast: 100.4*; Hep lipid drop: -1.5; MPTP inh: 80.4*; L major 1uM: 17.1; MPTP counter: -29.1

What do the screens show for `C=CCn1cccc(/C=C/C(=O)c2ccc(C(C)(C)C)cc2)c1=S`?
T cruzi repl: 13.3; Redox H2O2 prof: 1.5; Lmaj promast: 100.3*; Hep lipid drop: -4.0; MPTP inh: 77.0*; L major 1uM: 65.5*; MPTP counter: 4.4

What do the screens show for `O=C(COC(=O)/C=C/c1ccccc1[N+](=O)[O-])NNC(=O)c1ccc(F)cc1`?
MPTP inh: 0.1

How did CC(C)=C(C#N)c1nc2ccccc2s1 do in these assays?
T cruzi repl: -12.7; Redox H2O2 prof: -2.8; Lmaj promast: -3.3; Hep lipid drop: -7.5; MPTP inh: 0.1

How did Cc1ccc2nc(/C(C#N)=C\c3ccc(N4CCCCC4)c([N+](=O)[O-])c3)[nH]c2c1 do in these assays?
T cruzi repl: 72.4*; Redox H2O2 prof: 0.5; Lmaj promast: 97.3*; Hep lipid drop: 23.5; MPTP inh: 55.7*; L major 1uM: 4.3; MPTP counter: 63.5*

What do the screens show for `Cc1nc2c(-c3ccc(Cl)cc3)c(C)[nH]n2c(=O)c1Cc1ccccc1`?
T cruzi repl: 63.5*; Redox H2O2 prof: 7.5; Lmaj promast: 99.5*; Hep lipid drop: 7.6; MPTP inh: 68.9*; L major 1uM: -6.2; MPTP counter: 91.0*

Results for CCOC(=O)c1c(C)[nH]c(N=Nc2ccccc2C)c1C ?
T cruzi repl: 34.5; Redox H2O2 prof: 0.1; Lmaj promast: 72.0*; Hep lipid drop: 68.5*; MPTP inh: 2.9; L major 1uM: -6.1; Lipid drop inh: 105.6*; AML12 cytotox: -0.669; AML12 tox conf: 11.5

What do the screens show for `Cc1nn(C)cc1S(=O)(=O)Nc1ccc(C(F)(F)F)cc1`?
T cruzi repl: -15.7; Hep lipid drop: 24.3; MPTP inh: -0.3

What do the screens show for `CCSC1=C(C#N)C(c2cccc(OC)c2)CC(=O)N1` (stereo unspecified)?
Redox H2O2 prof: 0.8; Lmaj promast: -3.6; Hep lipid drop: 14.7; MPTP inh: -4.2
